{"data": "Assay results collected from several papers", "ALK": "ALK tyrosine kinase receptor (ALK, Homo sapiens, UniProt Q9UM73)", "ALK L1196M": "ALK tyrosine kinase receptor (ALK, Homo sapiens, UniProt Q9UM73, L1196M)", "ALK C1156Y": "ALK tyrosine kinase receptor (ALK, Homo sapiens, UniProt Q9UM73, C1156Y)", "note": "Protocols differ between the studies behind these lines."}
{"Structure (SMILES)": "CCC(=O)N[C@@H]1CC[C@H](C(=O)N(C)c2ccc(-c3nc4ccccc4o3)cc2)C1", "target": "ALK", "assay": "cell-free assay, competition with immobilised ligand", "setting": "1 µM", "remaining binding [%]": 99}
{"Structure (SMILES)": "O=C(c1ccc(Nc2ncc(Cl)c(-c3cc4ccccc4s3)n2)cc1)N1CCC(N2CCCC2)CC1", "target": "ALK", "assay": "binding, competition with immobilised ligand", "setting": "1 µM", "remaining binding [%]": 68}
{"Structure (SMILES)": "C[C@H]1CCN(c2nccc(-c3cnn4ncccc34)n2)C1", "target": "ALK", "assay": "binding", "setting": "1 µM", "remaining binding [%]": 82}
{"Structure (SMILES)": "Cc1noc([C@H]2C[C@@H](c3ccc(C(F)(F)F)cc3)CN(C(=O)N3CCS(=O)(=O)C3)C2)n1", "target": "ALK L1196M", "assay": "cell-free assay, competition with immobilised ligand", "setting": "1 µM", "remaining binding [%]": 100}
{"Structure (SMILES)": "CN(C)c1nccc(-c2cnn3ncccc23)n1", "target": "ALK L1196M", "assay": "binding", "setting": "1 µM", "remaining binding [%]": 100}
{"Structure (SMILES)": "Nc1ncc2c(n1)-c1c([nH]c3ccc(C#CC4CC4)cc13)CCCC2", "target": "ALK L1196M", "assay": "binding, competition with immobilised ligand", "setting": "1 µM", "remaining binding [%]": 86}
{"Structure (SMILES)": "O=C(Nc1c[nH]nc1C(=O)NC1CCNCC1)c1cc(F)cc(F)c1", "target": "ALK L1196M", "assay": "binding, competition with immobilised ligand", "setting": "1 µM", "remaining binding [%]": 100}
{"Structure (SMILES)": "CNC(=O)[C@@H]1CC[C@@H](n2c(-c3ccc4cnccc4c3)nc3ccc(C(=O)NCc4cccc(C(N)=O)c4)cc32)C1", "target": "ALK L1196M", "assay": "binding, competition with immobilised ligand", "setting": "1 µM", "remaining binding [%]": 100}
{"Structure (SMILES)": "CO[C@H]1CC[C@H](CNc2ccc(S(=O)(=O)NC(=O)c3ccc(N4CCN(CC5=C(c6ccc(Cl)cc6)CC(C)(C)CC5)CC4)cc3Oc3cnc4[nH]ccc4c3)cc2[N+](=O)[O-])CC1", "target": "ALK", "assay": "cell-free assay, competition with immobilised ligand", "setting": "1 µM", "remaining binding [%]": 100}
{"Structure (SMILES)": "c1cncc(-c2cccc(Nc3nccc(NC4CCCCC4)n3)c2)c1", "target": "ALK C1156Y", "assay": "binding, competition with immobilised ligand", "setting": "10 µM", "remaining binding [%]": 37}
{"Structure (SMILES)": "CCCCN(CCCC)C(=O)CN1C[C@@H](c2cc(OC)c3c(c2)OCO3)[C@H](C(=O)O)[C@H]1CC(C)(C)CCC", "target": "ALK C1156Y", "assay": "cell-free assay, competition with immobilised ligand", "setting": "1 µM", "remaining binding [%]": 95.4}
{"Structure (SMILES)": "Cc1cnn2ncc(-c3ccnc(N(C)C)n3)c2c1", "target": "ALK", "assay": "binding", "setting": "1 µM", "remaining binding [%]": 92}
{"Structure (SMILES)": "O=C(c1ccc(Nc2nccc(-c3cc4ccccc4s3)n2)cc1)N1CCC(N2CCCC2)CC1", "target": "ALK C1156Y", "assay": "binding, competition with immobilised ligand", "setting": "1 µM", "remaining binding [%]": 77}
{"Structure (SMILES)": "CN(C)c1nccc(-c2cnc3ncccn23)n1", "target": "ALK", "assay": "binding", "setting": "1 µM", "remaining binding [%]": 73}
{"Structure (SMILES)": "COc1ncc2cc3ccccc3nc2c1C#N", "target": "ALK L1196M", "assay": "cell-free assay, competition with immobilised ligand", "setting": "5 µM", "remaining binding [%]": 94}
{"Structure (SMILES)": "N[C@H]1CCN(c2nccc(-c3cnn4ncccc34)n2)C1", "target": "ALK L1196M", "assay": "binding", "setting": "1 µM", "remaining binding [%]": 74}
{"Structure (SMILES)": "CC(=O)N1CCC(c2ccc(C(=O)NC3=NCCN3)cc2C(F)(F)F)CC1", "target": "ALK C1156Y", "assay": "cell-free assay, competition with immobilised ligand", "setting": "1 µM", "remaining binding [%]": 100}
{"Structure (SMILES)": "CC1CCCN1c1nccc(-c2cnn3ncccc23)n1 (stereo not shown)", "target": "ALK C1156Y", "assay": "binding", "setting": "1 µM", "remaining binding [%]": 48}
{"Structure (SMILES)": "C=CC(=O)N1CCC(C(=O)NCC(=O)N2CCN(c3nc(-c4cnc(N)nc4C(F)F)nc(N4CCOCC4)n3)CC2)CC1", "target": "ALK L1196M", "assay": "binding, competition with immobilised ligand", "setting": "1 µM", "remaining binding [%]": 79}
